# Laboratory results taken from ChEMBL document CHEMBL1127462, “Novel dual inhibitors of 5-lipoxygenase and thromboxane A2 synthetase: synthesis and structure-activity relationships of 3-pyridylmethyl-substituted 2-amino-6-hydroxybenzothiazole derivatives” (J Med Chem, 1994).
# Molecular target: T1, Polyunsaturated fatty acid 5-lipoxygenase (Rattus norvegicus, UniProt P12527)
# T1 sequence (P12527 whole entry): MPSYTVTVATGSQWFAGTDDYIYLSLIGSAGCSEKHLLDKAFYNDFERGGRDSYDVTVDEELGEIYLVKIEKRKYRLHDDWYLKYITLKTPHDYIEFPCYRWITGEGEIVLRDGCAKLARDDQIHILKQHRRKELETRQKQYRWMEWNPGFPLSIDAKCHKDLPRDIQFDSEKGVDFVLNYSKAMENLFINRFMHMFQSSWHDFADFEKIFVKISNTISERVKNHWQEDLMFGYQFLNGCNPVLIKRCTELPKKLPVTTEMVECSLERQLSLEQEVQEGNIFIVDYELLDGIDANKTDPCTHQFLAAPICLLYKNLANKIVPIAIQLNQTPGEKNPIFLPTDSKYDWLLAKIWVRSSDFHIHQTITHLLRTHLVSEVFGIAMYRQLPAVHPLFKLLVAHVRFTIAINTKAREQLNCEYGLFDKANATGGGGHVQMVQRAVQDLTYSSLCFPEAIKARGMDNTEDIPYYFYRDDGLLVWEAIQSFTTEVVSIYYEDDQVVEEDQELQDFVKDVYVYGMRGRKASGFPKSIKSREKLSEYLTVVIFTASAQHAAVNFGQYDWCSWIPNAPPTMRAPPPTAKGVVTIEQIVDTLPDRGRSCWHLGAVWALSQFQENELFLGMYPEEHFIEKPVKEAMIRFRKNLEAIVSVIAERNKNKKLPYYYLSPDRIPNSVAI
# Test: Inhibitory activity against the production of leukotriene B4 (LTB4) in glycogen-induced peritoneal cells of rat
# Format: functional
# Summary of the method: (§1)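 Peritoneal leukocytes elicited in male F344 rats by ip 6% glycogen, suspended in Ca/Mg-free HBSS (5 × 10⁶ cells/mL). Cells preincubated 5 min at 37 °C with compound or vehicle (0.1% DMSO/0.1% BSA), stimulated with A23187 (4 μM, 10 min, 37 °C), stopped with BW755C. LTB₄, TXB₂ and PGE₂ in supernatant by radioimmunoassay. Duplicate points; IC50 by probit analysis.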
row,Structure (SMILES),IC50
1,Cc1c(O)c(Cc2cccnc2)c2sc(N)nc2c1C.Cl.Cl,250 nM
2,COc1c(O)c(C)c2sc(N)nc2c1Cc1cccnc1.Cl.Cl,170 nM
3,Cc1c(O)c(C)c2sc(N)nc2c1Cc1cccnc1,190 nM
4,CCc1c(O)c(OC)c(Cc2cccnc2)c2nc(N)sc12,150 nM
5,CCNc1nc2c(Cc3cccnc3)c(C)c(O)c(C)c2s1,< 100 nM
6,Oc1cc(-c2ccccc2)c2nc(NCc3cccnc3)sc2c1,7000 nM
7,COc1cc2nc(NCc3cccnc3)sc2c(OC)c1O,90 nM

# Molecular target: T2, Thromboxane-A synthase (Rattus norvegicus, UniProt P49430)
# T2 sequence (P49430 whole entry): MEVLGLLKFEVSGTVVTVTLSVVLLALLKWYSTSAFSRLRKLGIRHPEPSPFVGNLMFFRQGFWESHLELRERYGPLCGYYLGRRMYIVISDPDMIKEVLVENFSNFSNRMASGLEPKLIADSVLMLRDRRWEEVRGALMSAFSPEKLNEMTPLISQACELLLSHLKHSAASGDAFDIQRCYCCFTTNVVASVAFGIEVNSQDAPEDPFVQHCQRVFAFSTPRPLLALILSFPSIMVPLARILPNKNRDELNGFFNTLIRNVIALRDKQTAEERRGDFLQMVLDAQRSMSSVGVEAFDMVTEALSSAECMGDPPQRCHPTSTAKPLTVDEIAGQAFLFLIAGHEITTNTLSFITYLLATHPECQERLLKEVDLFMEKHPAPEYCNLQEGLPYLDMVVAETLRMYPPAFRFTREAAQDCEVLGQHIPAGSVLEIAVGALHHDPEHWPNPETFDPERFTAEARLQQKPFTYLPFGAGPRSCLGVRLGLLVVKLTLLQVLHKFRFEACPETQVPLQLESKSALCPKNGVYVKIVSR
# Test: Inhibitory activity against the production of thromboxane B2 (TXB2) in glycogen-induced peritoneal cells of rat
# Format: functional
# Summary of the method: as §1
row,Structure (SMILES),IC50
1,Cc1c(O)c(Cc2cccnc2)c2sc(N)nc2c1C.Cl.Cl,5300 nM
2,COc1c(O)c(C)c2sc(N)nc2c1Cc1cccnc1.Cl.Cl,110 nM
3,Cc1c(O)c(C)c2sc(N)nc2c1Cc1cccnc1,2 nM
4,CCc1c(O)c(OC)c(Cc2cccnc2)c2nc(N)sc12,180 nM
5,CCNc1nc2c(Cc3cccnc3)c(C)c(O)c(C)c2s1,100 nM
6,Oc1cc(-c2ccccc2)c2nc(NCc3cccnc3)sc2c1,1400 nM
7,COc1cc2nc(NCc3cccnc3)sc2c(OC)c1O,5500 nM

# System: Rattus norvegicus
# Test: Tested for the ability to decrease lesion area in the colon of the TNB/ethanol-induced chronic colitis rats at the dosage of 100 mg/kg/day
# Format: functional
# Summary of the method: (§2)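 TNB/ethanol colitis rats dosed orally (0.5% MC suspension) once daily for 11 days from day 3, killed day 14. Ethanol-only group as baseline. Colonic MPO activity measured; lesion area (mm²/colon) by stereomicroscope. % inhibition = [1 − (test − ethanol)/(control − ethanol)] × 100. Mean ± SEM.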
row,Structure (SMILES),inhibition in vivo at 100 mg/kg/day
1,CNc1nc2c(Cc3cccnc3)c(C)c(O)c(C)c2s1,39%
2,CCNc1nc2c(Cc3cccnc3)c(C)c(O)c(C)c2s1,57%

# System: Rattus norvegicus
# Test: Tested for the ability to decrease lesion area in the colon of the TNB/ethanol-induced chronic colitis rats at the dosage of 500 mg/kg/day
# Format: functional
# Summary of the method: as §2
row,Structure (SMILES),inhibition in vivo at 500 mg/kg/day
1,O=C(O)c1cc(/N=N/c2ccc(S(=O)(=O)Nc3ccccn3)cc2)ccc1O [SULFASALAZINE],16%

# System: not listed separately
# Test: Tested for inhibitory activity against thromboxane B2 (TXB2) in human platelets
# Summary of the method: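 Washed human platelets (3 × 10⁸ cells/mL) in Tris-HCl-saline, pH 7.4, with 10 μM indomethacin. Preincubated 5 min at 25 °C with compound, PGH₂ (1 μg/mL) for 3 min at 25 °C, citrate/ethanol stop. TXB₂ in supernatant by radioimmunoassay. Duplicate points; IC50 by probit analysis.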
row,Structure (SMILES),IC50
1,CNc1nc2c(Cc3cccnc3)c(C)c(O)c(C)c2s1,80 nM
2,Cc1c(O)c(C)c2sc(NCc3ccc(S(N)(=O)=O)cc3)nc2c1C,> 100000 nM
3,CCNc1nc2c(Cc3cccnc3)c(C)c(O)c(C)c2s1,60 nM

# Species: Homo sapiens
# Test: Tested for inhibitory activity against the production of leukotriene B4 (LTB4) in human whole blood
# Format: functional, organism-based
# Summary of the method: (§3)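 Heparinized (10 U/mL) fresh blood from healthy volunteers, 0.4 mL aliquots, preincubated 5 min at 37 °C with compound or vehicle (0.1% DMSO/0.1% BSA). A23187 (40 μM) added for 20 min. LTB₄, TXB₂, PGE₂ in plasma by radioimmunoassay. Duplicate points; IC50 by probit analysis.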
row,Structure (SMILES),IC50
1,CNc1nc2c(Cc3cccnc3)c(C)c(O)c(C)c2s1,830 nM
2,Cc1c(O)c(C)c2sc(NCc3ccc(S(N)(=O)=O)cc3)nc2c1C,24000 nM
3,CCNc1nc2c(Cc3cccnc3)c(C)c(O)c(C)c2s1,1100 nM

# Species: Homo sapiens
# Test: Tested for inhibitory activity against the production of prostaglandin E2 (PGE2) in human whole blood
# Format: functional, organism-based
# Summary of the method: as §3
row,Structure (SMILES),IC50
1,CNc1nc2c(Cc3cccnc3)c(C)c(O)c(C)c2s1,> 90000 nM
2,Cc1c(O)c(C)c2sc(NCc3ccc(S(N)(=O)=O)cc3)nc2c1C,> 100000 nM
3,CCNc1nc2c(Cc3cccnc3)c(C)c(O)c(C)c2s1,> 91000 nM

# Species: Homo sapiens
# Test: Tested for inhibitory activity against the production of thromboxane B2 (TXB2) in human whole blood
# Format: functional, organism-based
# Summary of the method: as §3
row,Structure (SMILES),IC50
1,CNc1nc2c(Cc3cccnc3)c(C)c(O)c(C)c2s1,1100 nM
2,Cc1c(O)c(C)c2sc(NCc3ccc(S(N)(=O)=O)cc3)nc2c1C,42000 nM
3,CCNc1nc2c(Cc3cccnc3)c(C)c(O)c(C)c2s1,560 nM

# Molecular target: T3, Thromboxane-A synthase (Homo sapiens, UniProt P24557)
# T3 sequence (P24557 whole entry): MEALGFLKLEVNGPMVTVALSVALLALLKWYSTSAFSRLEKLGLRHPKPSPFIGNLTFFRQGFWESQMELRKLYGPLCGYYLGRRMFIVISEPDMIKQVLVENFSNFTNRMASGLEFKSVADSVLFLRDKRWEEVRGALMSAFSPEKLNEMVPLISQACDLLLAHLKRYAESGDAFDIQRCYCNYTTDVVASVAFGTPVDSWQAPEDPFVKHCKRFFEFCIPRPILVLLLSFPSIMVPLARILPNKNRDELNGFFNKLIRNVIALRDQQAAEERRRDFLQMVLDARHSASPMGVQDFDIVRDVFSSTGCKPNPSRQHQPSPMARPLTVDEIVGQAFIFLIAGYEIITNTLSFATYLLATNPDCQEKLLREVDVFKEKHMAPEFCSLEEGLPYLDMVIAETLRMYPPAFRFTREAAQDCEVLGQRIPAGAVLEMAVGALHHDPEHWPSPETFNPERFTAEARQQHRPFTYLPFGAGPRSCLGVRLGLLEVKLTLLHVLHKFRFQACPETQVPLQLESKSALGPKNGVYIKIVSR
# Test: Tested for inhibitory activity against thromboxane A2 (TXA2) synthetase in microsome of human platelets
# Summary of the method: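 Platelet microsome fraction (105000g) resuspended in 50 mM Tris-HCl-saline, pH 7.4, with 10 μM indomethacin. 20 μg protein preincubated 5 min at 25 °C with compound, PGH₂ (1 μg/mL) for 1 min at 25 °C, citric acid/ethanol stop. TXB₂ by radioimmunoassay. Duplicate points; IC50 by probit analysis.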
row,Structure (SMILES),IC50
1,CNc1nc2c(Cc3cccnc3)c(C)c(O)c(C)c2s1,9 nM
2,CCNc1nc2c(Cc3cccnc3)c(C)c(O)c(C)c2s1,10 nM

# Species: Homo sapiens
# Test: Tested for inhibitory activity against leukotriene B4 (LTB4) in human neutrophils
# Format: functional, organism-based
# Summary of the method: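 Human blood neutrophils from heparinized blood (dextran sedimentation, Percoll gradient), 1 × 10⁶ cells/mL in Ca/Mg-free HBSS. Preincubated 5 min at 37 °C with compound or vehicle, A23187 (4 μM) for 10 min. LTB₄ in cell-free supernatant by radioimmunoassay. Duplicate points; IC50 by probit analysis.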
row,Structure (SMILES),IC50
1,CCNc1nc2c(Cc3cccnc3)c(C)c(O)c(C)c2s1,< 100 nM

# System: not listed separately
# Test: Tested for the suppression ratio, the difference between the amount of LTB4 produced in the test groups and the control group at the dosage of 100 mg/kg
# Format: functional
# Summary of the method: (§4)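 Male F344 rats (9 weeks, fasted 2 days) given a single intracolonic dose of 30 mg TNB in 0.25 mL 50% ethanol. Day 7: one oral dose in 0.5% MC, or vehicle. Killed 6 h later; colon incubated with A23187 (2 μg/mL) in Tyrode, 15 min, 37 °C. Eicosanoids by radioimmunoassay. Suppression versus vehicle controls; mean ± SEM.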
row,Structure (SMILES),Suppression ratio
1,Cc1c(O)c(C)c2sc(NCc3ccc(S(N)(=O)=O)cc3)nc2c1C,86%

# System: not listed separately
# Test: Tested for the suppression ratio, the difference between the amount of PGE-2 produced in the test groups and the control group at the dosage of 100 mg/kg
# Format: functional
# Summary of the method: as §4
row,Structure (SMILES),Suppression ratio
1,Cc1c(O)c(C)c2sc(NCc3ccc(S(N)(=O)=O)cc3)nc2c1C,0%

# System: not listed separately
# Test: Tested for the suppression ratio, the difference between the amount of TXB2 produced in the test groups and the control group at the dosage of 100 mg/kg
# Format: functional
# Summary of the method: as §4
row,Structure (SMILES),Suppression ratio
1,Cc1c(O)c(C)c2sc(NCc3ccc(S(N)(=O)=O)cc3)nc2c1C,0%

# Molecular target: T1, Polyunsaturated fatty acid 5-lipoxygenase
# Test: Tested for inhibitory activity against 5-lipoxygenase in microsome of RBL-1 cells
# Format: cell-based
# Summary of the method: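 RBL-1 cells sonicated at 0 °C in 50 mM phosphate, pH 7.4, with 0.25 M sucrose and 1 mM EDTA. Homogenate preincubated 5 min at 37 °C with compound plus 2 mM glutathione, then arachidonic acid (0.2 mM) for 10 min at 37 °C. Formic acid stop, CHCl₃/MeOH extraction, 5-HETE by HPLC. Duplicate points; IC50 by probit analysis.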
row,Structure (SMILES),IC50
1,CNc1nc2c(Cc3cccnc3)c(C)c(O)c(C)c2s1,230 nM
2,Cc1c(O)c(C)c2sc(NCc3ccc(S(N)(=O)=O)cc3)nc2c1C,210 nM
3,CCNc1nc2c(Cc3cccnc3)c(C)c(O)c(C)c2s1,910 nM

# Molecular target: Cyclooxygenase (Rattus norvegicus)
# Test: Inhibitory activity against the production of prostaglandin E2 (PGE2) in glycogen-induced peritoneal cells of rat
row,Structure (SMILES),IC50
1,Cc1c(O)c(Cc2cccnc2)c2sc(N)nc2c1C.Cl.Cl,> 100000 nM
2,COc1c(O)c(C)c2sc(N)nc2c1Cc1cccnc1.Cl.Cl,> 100000 nM
3,Oc1cc(-c2ccccc2)c2nc(NCc3cccnc3)sc2c1,9600 nM
